In ChEMBL document CHEMBL1157681 (Bioorg Med Chem, 2010):
The source made the active and inactive calls. The rule behind the calls is not given here.

Key:
MCF7 [1] = experiment: Antiproliferative activity against human MCF7 cells after 72 hrs by MTS/PMS assay; type: functional, cell-based; details: MCF7, 72 h
Summary of the method: (§1)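 Cells grown at 37 °C in humidified 5% CO2, seeded at 2000/well and left to attach overnight. Compound added at varying concentrations in DMSO (1% final) for 72 h. Viable cells read by MTS/PMS, normalized to 1% DMSO wells as 100% proliferation. IC50 taken from separate experiments run in triplicate.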

SK-BR-3 [2] = experiment: Antiproliferative activity against human SKBR3 cells after 72 hrs by MTS/PMS assay; type: functional, cell-based; details: SK-BR-3, 72 h; summary of the method: as §1
SK-BR-3 [3] = experiment: Ratio of IC50 for human SK-BR-3 cells to IC50 for human MCF7 cells; type: functional
[4] = target: Heat shock protein HSP 90-beta (Homo sapiens) (UniProt P08238); experiment: Inhibition of HSP90 in human MCF7 cells assessed as induction of HSP90 client protein Her2 degradation after 24 hrs by Western blot analysis; type: cell-based
Heat shock protein HSP 90-beta (Homo sapiens), sequence (P08238 whole entry): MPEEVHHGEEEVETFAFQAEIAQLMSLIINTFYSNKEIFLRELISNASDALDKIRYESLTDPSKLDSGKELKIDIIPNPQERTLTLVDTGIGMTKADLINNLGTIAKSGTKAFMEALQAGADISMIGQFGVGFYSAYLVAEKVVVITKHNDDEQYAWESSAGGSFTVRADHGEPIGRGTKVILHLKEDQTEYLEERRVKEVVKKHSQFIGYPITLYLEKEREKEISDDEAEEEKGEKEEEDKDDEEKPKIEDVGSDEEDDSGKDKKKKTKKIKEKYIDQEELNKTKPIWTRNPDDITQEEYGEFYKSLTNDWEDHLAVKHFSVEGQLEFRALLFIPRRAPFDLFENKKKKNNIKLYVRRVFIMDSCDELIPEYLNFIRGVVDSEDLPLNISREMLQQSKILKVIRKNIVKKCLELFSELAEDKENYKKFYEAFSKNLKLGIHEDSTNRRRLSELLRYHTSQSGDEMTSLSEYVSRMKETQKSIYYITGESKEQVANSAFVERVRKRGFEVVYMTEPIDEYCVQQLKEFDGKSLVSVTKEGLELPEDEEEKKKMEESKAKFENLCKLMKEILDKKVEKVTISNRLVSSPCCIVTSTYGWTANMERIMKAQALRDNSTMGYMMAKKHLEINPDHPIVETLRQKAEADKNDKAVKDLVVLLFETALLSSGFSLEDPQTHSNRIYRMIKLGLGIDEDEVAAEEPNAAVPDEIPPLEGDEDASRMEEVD
Summary of the method: (§2)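 MCF-7 cells exposed 24 h to various concentrations in DMSO (1% final) or vehicle. Cells lysed in RIPA with 1 mM PMSF, 2 mM orthovanadate and protease inhibitors, 1 h on ice, then clarified at 14000g for 10 min at 4 °C; protein by BCA. 20 μg protein run under reducing conditions, blotted to nitrocellulose, probed with specific antibodies plus HRP secondary, read by chemiluminescence; β-actin also probed.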

[5] = target: Heat shock protein HSP 90-beta (Homo sapiens) (UniProt P08238); experiment: Inhibition of HSP90 in human MCF7 cells assessed as induction of HSP90 client protein cRaf degradation after 24 hrs by Western blot analysis; type: cell-based; summary of the method: as §2
MCF7 [6] = experiment: Inhibition of heat shock response-induced increase in HSP90 protein level in human MCF7 cells at 1 to 100 uM after 24 hrs by Western blot analysis; type: functional, cell-based

| Structure (SMILES) | IC50 (MCF7 [1]) | IC50 (SK-BR-3 [2]) | Ratio IC50 (SK-BR-3 [3]) | Activity [4] | Activity [5] | inhibition (MCF7 [6]) |
| --- | --- | --- | --- | --- | --- | --- |
| CC(=O)Nc1coc2cc(O)ccc2c1=O | > 100 µM | > 100 µM | – | – | – | – |
| Cc1c(O)ccc2c(=O)c(-c3ccc4c(c3)OCO4)coc12 | > 100 µM | > 100 µM | – | – | – | – |
| COc1cccc(-c2cc(C(=O)Nc3cc(=O)c4cc(O[C@@H]5OC(C)(C)[C@H](OC)[C@@H](O)[C@H]5O)ccc4o3)ccc2OC)c1 | 14.7 µM | 33.8 µM | – | – | – | – |
| CO[C@@H]1[C@@H](O)[C@@H](O)[C@H](Oc2ccc3c(=O)c(-c4ccc5c(c4)OCO5)coc3c2)OC1(C)C | 9.2 µM | 18 µM | – | – | – | – |
| CC(=O)Oc1ccc2c(=O)c(-c3ccc4c(c3)OCO4)coc2c1C | > 100 µM | > 100 µM | – | – | – | – |
| CO[C@@H]1[C@@H](O)[C@@H](O)[C@H](Oc2ccc3c(=O)c(NC(C)=O)coc3c2)OC1(C)C | > 100 µM | > 100 µM | – | – | – | – |
| CO[C@@H]1[C@@H](O)[C@@H](O)[C@H](Oc2ccc3c(=O)c(-c4ccc5c(c4)OCO5)coc3c2C)OC1(C)C | 18.4 µM | 21.4 µM | – | – | – | – |
| CC(=O)Nc1coc2cc(O)cc(O)c2c1=O | > 100 µM | > 100 µM | – | – | – | – |
| CC(=O)Nc1cc(=O)c2cc(O)ccc2o1 | > 100 µM | > 100 µM | – | – | – | – |
| CO[C@@H]1[C@@H](O)[C@@H](O)[C@H](Oc2ccc3oc(NC(C)=O)cc(=O)c3c2)OC1(C)C | > 100 µM | > 100 µM | – | – | – | – |
| CO[C@@H]1[C@@H](O)[C@@H](O)[C@H](Oc2cc(O)c3c(=O)c(NC(C)=O)coc3c2)OC1(C)C | > 100 µM | > 100 µM | – | – | – | – |
| COc1cccc(-c2cc(C(=O)Nc3cc(=O)c4cc(OC(C)=O)ccc4o3)ccc2OC)c1 | > 100 µM | > 100 µM | – | – | – | – |
| COc1cccc(-c2cc(C(=O)Nc3coc4cc(O[C@@H]5OC(C)(C)[C@H](OC)[C@@H](O)[C@H]5O)cc(O)c4c3=O)ccc2OC)c1 | 23.6 µM | 19.4 µM | – | – | – | – |
| COc1cccc(-c2cc(C(=O)Nc3coc4c(C)c(O)ccc4c3=O)ccc2OC)c1 | 4.9 µM | 44.1 µM | 1.9 | – | – | – |
| COc1cccc(-c2cc(C(=O)Nc3cc(=O)c4cc(O)ccc4o3)ccc2OC)c1 | 10.5 µM | 19.6 µM | – | – | – | – |
| O=c1c(-c2ccc3c(c2)OCO3)coc2cc(O)ccc12 [PSEUDOBAPTOGENIN] | > 100 µM | > 100 µM | – | – | – | – |
| CC(=O)Nc1coc2cc(OC(C)=O)cc(O)c2c1=O | 93.7 µM | > 100 µM | – | – | – | – |
| O=c1c(-c2ccc3c(c2)OCO3)coc2cc(O)cc(O)c12 | 70 µM | > 100 µM | – | – | – | – |
| CC(=O)Oc1ccc2c(=O)c(-c3ccc4c(c3)OCO4)coc2c1 | > 100 µM | > 100 µM | – | – | – | – |

| Structure (SMILES) | IC50 (MCF7 [1]) | IC50 (SK-BR-3 [2]) | Ratio IC50 (SK-BR-3 [3]) | Activity [4] | Activity [5] | inhibition (MCF7 [6]) |
| --- | --- | --- | --- | --- | --- | --- |
| CC(=O)Nc1coc2c(C)c(OC(C)=O)ccc2c1=O | > 100 µM | > 100 µM | – | – | – | – |
| COc1cccc(-c2cc(C(=O)Nc3coc4cc(OC(C)=O)cc(O)c4c3=O)ccc2OC)c1 | 5.1 µM | 3.3 µM | – | – | – | – |
| CO[C@@H]1[C@@H](O)[C@@H](O)[C@H](Oc2cc(O)c3c(=O)c(-c4ccc5c(c4)OCO5)coc3c2)OC1(C)C | > 100 µM | > 100 µM | – | – | – | – |
| CC(=O)Nc1coc2c(C)c(O)ccc2c1=O | > 100 µM | > 100 µM | – | – | – | – |
| CC(=O)Nc1coc2cc(OC(C)=O)ccc2c1=O | > 100 µM | > 100 µM | – | – | – | – |
| CC(=O)Nc1cc(=O)c2cc(OC(C)=O)ccc2o1 | > 100 µM | > 100 µM | – | – | – | – |
| COc1cccc(-c2cc(C(=O)Nc3coc4cc(O[C@@H]5OC(C)(C)[C@H](OC)[C@@H](O)[C@H]5O)ccc4c3=O)ccc2OC)c1 | 25.2 µM | 29 µM | – | Dose-dependent effect | Dose-dependent effect | Active |
| CC(C)=CCc1cc2c(=O)c(-c3ccc4c(c3)OCO4)coc2c(C)c1O | 49.2 µM | > 100 µM | – | – | – | – |
| CO[C@@H]1[C@@H](O)[C@@H](O)[C@H](Oc2ccc3cc(NC(=O)CCCCC(=O)Nc4cc5ccc(O[C@@H]6OC(C)(C)[C@H](OC)[C@@H](O)[C@H]6O)cc5oc4=O)c(=O)oc3c2)OC1(C)C | – | 2 µM | – | – | – | – |
| COc1cccc(-c2cc(C(=O)Nc3coc4c(C)c(O[C@@H]5OC(C)(C)[C@H](OC)[C@@H](O)[C@H]5O)ccc4c3=O)ccc2OC)c1 | 51.6 µM | 46 µM | – | – | – | – |
| COc1cccc(-c2cc(C(=O)Nc3coc4cc(O)ccc4c3=O)ccc2OC)c1 | 8.6 µM | 37.1 µM | 1.9 | – | – | – |
| CC(C)=CCc1cc2c(=O)c(-c3ccc4c(c3)OCO4)coc2cc1O | 13.1 µM | 36.5 µM | – | – | – | – |
| COc1cccc(-c2cc(C(=O)Nc3coc4cc(O)cc(O)c4c3=O)ccc2OC)c1 | 9.7 µM | 21.3 µM | 1.9 | – | – | – |
| CC(C)=CCc1c(O)cc2occ(-c3ccc4c(c3)OCO4)c(=O)c2c1O [DERRUBONE] | 11.9 µM | – | – | – | – | – |
| COc1cccc(-c2cc(C(=O)Nc3coc4cc(OC(C)=O)ccc4c3=O)ccc2OC)c1 | 9.5 µM | 18.4 µM | – | – | – | – |
| COc1cccc(-c2cc(C(=O)Nc3coc4c(C)c(OC(C)=O)ccc4c3=O)ccc2OC)c1 | 4.8 µM | 17 µM | – | – | – | – |
| CC(=O)Oc1cc(O)c2c(=O)c(-c3ccc4c(c3)OCO4)coc2c1 | > 100 µM | > 100 µM | – | – | – | – |
| CO[C@@H]1[C@@H](O)[C@@H](O)[C@H](Oc2ccc3c(=O)c(NC(C)=O)coc3c2C)OC1(C)C | > 100 µM | > 100 µM | – | – | – | – |
